ChEMBL document CHEMBL3864131, “Development, synthesis and structure-activity-relationships of inhibitors of the macrophage infectivity potentiator (Mip) proteins of Legionella pneumophila and Burkholderia pseudomallei” (Bioorg Med Chem, 2016)

Key:
[1] = Stability of the compound in methanol/HEPES buffer at pH 7.8 at 40 degC for 24 hrs by HPLC analysis; type: physicochemical; conditions: read-out: Stability
Method in brief: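 Compound dilutions incubated for 24 h in methanol with 10 mM HEPES buffer (pH 7.8) at 25 °C and 40 °C. HPLC analysis was done at 0 and 24 h to give the percentage of intact compound remaining.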

[2] = biological target: Outer membrane protein MIP (Legionella pneumophila, UniProt Q70YI1)
Chain of Outer membrane protein MIP (Q70YI1 21-233 limits assumed): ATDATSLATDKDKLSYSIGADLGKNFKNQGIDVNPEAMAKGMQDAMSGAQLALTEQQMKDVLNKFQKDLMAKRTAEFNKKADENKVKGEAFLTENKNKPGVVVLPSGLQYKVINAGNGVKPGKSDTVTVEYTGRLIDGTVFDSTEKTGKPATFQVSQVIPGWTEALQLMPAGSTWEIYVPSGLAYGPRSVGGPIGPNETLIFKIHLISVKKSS

in vitro = conditions: mouse, J774.1 cells
[3] = Metabolic stability in mouse J774.1 cells at 37 degC after 24 hrs by HPLC analysis; type: ADME, cell-based; conditions: read-out: Stability
Method in brief: (§1)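 Compound incubated with J774.1 murine macrophages in RPMI medium at 37 °C, sampled at 0, 1 and 24 h, and the remaining compound quantified by HPLC.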

[4] = Metabolic stability in mouse J774.1 cells at 37 degC after 1 hr by HPLC analysis; type: ADME, cell-based; conditions: read-out: Stability; method in brief: as §1
[5] = Stability in human plasma after 4 hrs by HPLC analysis; type: ADME, cell-free
Method in brief: (§2)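 Compound incubated in human plasma and sampled at 1, 4 and 24 h. The decrease in compound concentration was followed by HPLC.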

[6] = Stability in human plasma after 1 hr by HPLC analysis; type: ADME, cell-free; method in brief: as §2
[7] = Stability in human plasma after 24 hrs by HPLC analysis; type: ADME, cell-free; method in brief: as §2

## COc1cc(CCCOC(=O)[C@@H]2CCCCN2S(=O)(=O)Cc2ccccc2)cc(OC)c1OC
[1]
  remaining at 24 h: 99%

## COc1cc(C(=O)NC[C@H](C)OC(=O)[C@@H]2CCCCN2S(=O)(=O)Cc2ccccc2)cc(OC)c1OC
[2]
  IC50: 2.2 µM
In vitro
  IC50 at 24 h: > 100 µM

## COCCOc1cc(OCCOC)cc(C(=O)OCCOC(=O)[C@@H]2CCCCN2S(=O)(=O)Cc2ccccc2)c1
[3]
  remaining at 24 h: 59%
[1]
  remaining at 24 h: 85%
[2]
  IC50: 8.6 µM
[4]
  remaining at 1 h: 98%
In vitro
  IC50 at 24 h: > 80 µM

## C[C@@H](CNC(=O)c1cccnc1)OC(=O)[C@@H]1CCCCN1S(=O)(=O)Cc1ccccc1
[3]
  remaining at 24 h: 97%
[1]
  remaining at 24 h: > 95%
[2]
  IC50: 3.5 µM
[4]
  remaining at 1 h: 95%
In vitro
  IC50 at 24 h: > 100 µM

## O=C(NCCOC(=O)[C@@H]1CCCCN1S(=O)(=O)Cc1ccccc1)c1cccnc1
[5]
  Stability: 20%
[3]
  remaining at 24 h: 81%
[2]
  IC50: 11.4 µM
[4]
  remaining at 1 h: 82%
[6]
  Stability: 5%
[7]
  Stability: 50%
In vitro
  IC50 at 24 h: > 100 µM

## O=C(OCCCc1cccnc1)[C@@H]1CCCCN1S(=O)(=O)Cc1cccc([N+](=O)[O-])c1
[2]
  IC50: 7.9 µM
In vitro
  IC50 at 24 h: 48.2 µM

## O=C(OCCOc1cccnc1)[C@@H]1CCCCN1S(=O)(=O)Cc1ccccc1
[3]
  remaining at 24 h: 77%
[1]
  remaining at 24 h: > 95%
[2]
  IC50: 7.7 µM
[4]
  remaining at 1 h: 88%
In vitro
  IC50 at 24 h: > 100 µM

## O=C(OCCCc1cccnc1)[C@@H]1CCCCN1S(=O)(=O)Cc1ccccc1
[1]
  remaining at 24 h: 99%
[2]
  IC50: 5.8 µM
In vitro
  IC50 at 24 h: > 100 µM

## O=C(C(=O)N1CCCC[C@H]1C(=O)OCCCc1cccnc1)c1ccccc1
[2]
  IC50: 142 µM
In vitro
  IC50 at 24 h: 88.1 µM

## O=C(OCCOC(=O)[C@@H]1CCCCN1S(=O)(=O)Cc1ccccc1)c1cccnc1
[3]
  remaining at 24 h: 50%
[1]
  remaining at 24 h: 40%
[2]
  IC50: 2.6 µM
[4]
  remaining at 1 h: 82%
In vitro
  IC50 at 24 h: > 100 µM

## O=C(OCCCc1cccnc1)[C@@H]1CCCCN1S(=O)(=O)Cc1ccc(F)cc1
[1]
  remaining at 24 h: > 95%
[2]
  IC50: 5.7 µM
In vitro
  IC50 at 24 h: > 100 µM

## O=C(OCCCc1cccnc1)[C@@H]1CCCCN1S(=O)(=O)Cc1ccc(Cl)cc1
[2]
  IC50: 2.4 µM
In vitro
  IC50 at 24 h: 33.6 µM

## COc1cc(C(=O)NCCOC(=O)[C@@H]2CCCCN2S(=O)(=O)Cc2ccccc2)ccc1O
[2]
  IC50: 3.2 µM
In vitro
  IC50 at 24 h: > 100 µM

## COCCOc1cc(OCCOC)cc(C(=O)NCCOC(=O)[C@@H]2CCCCN2S(=O)(=O)Cc2ccccc2)c1
[1]
  remaining at 24 h: > 95%
[2]
  IC50: 5.6 µM
In vitro
  IC50 at 24 h: > 100 µM

## O=C(OCCCc1cccnc1)[C@@H]1CCCCN1S(=O)(=O)Cc1cccc(Cl)c1
[2]
  IC50: 7.5 µM
In vitro
  IC50 at 24 h: 43.3 µM

## CC(C)NC(=O)[C@@H]1CCCCN1S(=O)(=O)Cc1ccccc1
[1]
  remaining at 24 h: > 95%
[2]
  IC50: > 100 µM
In vitro
  IC50 at 24 h: > 100 µM

## O=C(OCCCc1cccnc1)C1CCCCN1S(=O)(=O)Cc1ccccc1 (racemic)
[2]
  IC50: 10.7 µM
In vitro
  IC50 at 24 h: > 100 µM

## O=C(OCCO)C1CCCCN1S(=O)(=O)Cc1ccccc1 (racemic)
[3]
  remaining at 24 h: 86%
[1]
  remaining at 24 h: > 95%
[2]
  IC50: 94 µM
[4]
  remaining at 1 h: 95%
In vitro
  IC50 at 24 h: > 100 µM

## O=C(OCCCc1cccnc1)C1CCCCN1S(=O)(=O)Cc1cccc([N+](=O)[O-])c1 (racemic)
[2]
  IC50: 8.7 µM
In vitro
  IC50 at 24 h: 46.7 µM

## Nc1cccc(CS(=O)(=O)N2CCCCC2C(=O)OCCCc2cccnc2)c1 (racemic)
[2]
  IC50: > 100 µM
In vitro
  IC50 at 24 h: 62.3 µM

## O=C(OCCCc1cccnc1)C1CCCCN1C(=O)COc1ccc(Cl)cc1 (racemic)
[2]
  IC50: 89.3 µM
In vitro
  IC50 at 24 h: 50.9 µM

## O=C(OCCCc1cccnc1)C1CCCCN1S(=O)(=O)Cc1ccc([N+](=O)[O-])cc1 (racemic)
[2]
  IC50: 3.9 µM
In vitro
  IC50 at 24 h: 56.7 µM

## CC(C)OC(=O)C1CCCCN1S(=O)(=O)Cc1ccccc1 (racemic)
[1]
  remaining at 24 h: > 95%
[2]
  IC50: 79.2 µM
In vitro
  IC50 at 24 h: > 100 µM

## CC(C)Nc1ccc(CS(=O)(=O)N2CCCCC2C(=O)OCCCc2cccnc2)cc1 (racemic)
[2]
  IC50: 44.5 µM
In vitro
  IC50 at 24 h: 44.3 µM

## CC(C)Nc1cccc(CS(=O)(=O)N2CCCCC2C(=O)OCCCc2cccnc2)c1 (racemic)
[2]
  IC50: 41.5 µM
In vitro
  IC50 at 24 h: 57.4 µM

## Nc1ccc(CS(=O)(=O)N2CCCCC2C(=O)OCCCc2cccnc2)cc1 (racemic)
[2]
  IC50: 21.4 µM
In vitro
  IC50 at 24 h: > 100 µM

## C[C@H](CNC(=O)c1cccnc1)OC(=O)[C@@H]1CCCCN1S(=O)(=O)Cc1ccccc1 (single isomer, unassigned)
[2]
  IC50: 11.5 µM
In vitro
  IC50 at 24 h: > 100 µM
